Test results reported in ChEMBL document CHEMBL1151773, “Synthesis and biological evaluation of amide derivatives of (5,6-dimethoxy-2,3-dihydro-1H-inden-1-yl)acetic acid as anti-inflammatory agents with reduced gastrointestinal ulcerogenecity” (Eur J Med Chem, 2008).

Tests used:
Mus musculus = assay: Analgesic activity in Swiss albino mouse assessed as inhibition of acetic acid-induced writhing at 100 mg/kg, po administered 60 mins before acetic acid challenge after 5 to 15 mins relative to control; assay type: functional
Outline: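 Female Swiss albino mice, 20±5 g, fasted overnight with free water access, dosed orally; 1 h later injected i.p. with 1% v/v acetic acid at 0.1 ml/10 g. Writhes (full hind-limb extension) counted for 15 min, starting 5 min after injection; only animals giving 20 or more writhes used. % inhibition = 100(1−Wt/Wc) vs control group mean; six animals per group.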

Rattus norvegicus [1] = assay: Antiinflammatory activity in Wistar rat assessed as inhibition of carrageenan-induced hind paw edema volume at 100 mg/kg, po administered 60 mins before carrageenan challenge after 24 hrs relative to control; assay type: functional
Rattus norvegicus [2] = assay: Antiinflammatory activity in Wistar rat assessed as inhibition of carrageenan-induced hind paw edema volume at 100 mg/kg, po administered 60 mins before carrageenan challenge after 6 hrs relative to control; assay type: functional
Rattus norvegicus [3] = assay: Antiinflammatory activity in Wistar rat assessed as inhibition of carrageenan-induced hind paw edema volume at 100 mg/kg, po administered 60 mins before carrageenan challenge after 4 hrs relative to control; assay type: functional
Rattus norvegicus [4] = assay: Antiinflammatory activity in Wistar rat assessed as inhibition of carrageenan-induced hind paw edema volume at 100 mg/kg, po administered 60 mins before carrageenan challenge after 3 hrs relative to control; assay type: functional
Rattus norvegicus [5] = assay: Antiinflammatory activity in Wistar rat assessed as inhibition of carrageenan-induced hind paw edema volume at 100 mg/kg, po administered 60 mins before carrageenan challenge after 1 hr relative to control; assay type: functional
Rattus norvegicus [6] = assay: Antiinflammatory activity in Wistar rat assessed as inhibition of carrageenan-induced hind paw edema volume at 100 mg/kg, po administered 60 mins before carrageenan challenge after 2 hrs relative to control; assay type: functional
Rattus norvegicus [7] = assay: Gastrointestinal toxicity in Wistar rat assessed as ulcer index at 100 mg/kg, po after 6 hrs; assay type: organism-based; parameters: dose 100 mg/kg, route oral; conditions: in vivo
Outline: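 Female Wistar rats, 175±25 g, fasted 24 h, dosed orally once; sacrificed 6 h later by cervical dislocation. Stomach opened along greater curvature, saline-washed, mucosa inspected with a hand lens. Lesions graded I (edema/hyperemia/petechiae), II (hemorrhagic lesions with small erosions), III (deep ulcers); UI = nI + 2nII + 3nIII. Mean ± SEM, n = 6.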

Rattus norvegicus [8] = assay: Antipyretic activity in Wistar rat assessed as change in LPS-induced rectal temperature at 100 mg/kg, po administered 30 mins before LPS challenge after 7 hrs; assay type: functional
Outline: (§1)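 Adult female Wistar rats, 170±20 g, fasted 24 h, dosed orally at 09:00; 30 min later E. coli 0111:B4 phenol-extracted LPS in apyrogenic saline given i.p. Rectal temperature by telethermometer probe just before and 1–7 h hourly after LPS; temperature index calculated from these readings. n = 6.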

Rattus norvegicus [9] = assay: Antipyretic activity in Wistar rat assessed as change in LPS-induced rectal temperature at 100 mg/kg, po administered 30 mins before LPS challenge after 6 hrs; assay type: functional; outline: as §1
Rattus norvegicus [10] = assay: Antipyretic activity in Wistar rat assessed as change in LPS-induced rectal temperature at 100 mg/kg, po administered 30 mins before LPS challenge after 5 hrs; assay type: functional; outline: as §1
Rattus norvegicus [11] = assay: Antipyretic activity in Wistar rat assessed as change in LPS-induced rectal temperature at 100 mg/kg, po administered 30 mins before LPS challenge after 4 hrs; assay type: functional; outline: as §1
Rattus norvegicus [12] = assay: Antipyretic activity in Wistar rat assessed as change in LPS-induced rectal temperature at 100 mg/kg, po administered 30 mins before LPS challenge after 2 hrs; assay type: functional; outline: as §1
Rattus norvegicus [13] = assay: Antipyretic activity in Wistar rat assessed as change in LPS-induced rectal temperature at 100 mg/kg, po administered 30 mins before LPS challenge after 3 hrs; assay type: functional; outline: as §1
Rattus norvegicus [14] = assay: Antipyretic activity in Wistar rat assessed as change in LPS-induced rectal temperature at 100 mg/kg, po administered 30 mins before LPS challenge after 1 hr; assay type: functional; outline: as §1
Rattus norvegicus [15] = assay: Antiarthritic activity in Freund's complete adjuvant challenged Albino rat model assessed as change in body weight at 100 mg/kg, po administered for 14 days daily once starting a day before adjuvant challenge; assay type: functional; conditions: 336 h, read-out: INH
Rattus norvegicus [16] = assay: Antiarthritic activity in Albino rat assessed as inhibition of Freund's complete adjuvant-induced paw volume at 100 mg/kg, po administered for 14 days daily once starting a day before adjuvant challenge measured on day 13; assay type: functional
Outline: (§2)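 Female albino rats, 160±10 g, six per group, dosed orally once daily for 14 days starting the day before 0.1 ml Freund's complete adjuvant into the right hind paw subplantar surface. Both hind paw volumes, measured up to a mark at the lateral malleolus, taken before and daily after adjuvant.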

Rattus norvegicus [17] = assay: Antiarthritic activity in Albino rat assessed as inhibition of Freund's complete adjuvant-induced paw volume at 100 mg/kg, po administered for 14 days daily once starting a day before adjuvant challenge measured on day 8; assay type: functional; outline: as §2
Rattus norvegicus [18] = assay: Antiarthritic activity in Albino rat assessed as inhibition of Freund's complete adjuvant-induced paw volume at 100 mg/kg, po administered for 14 days daily once starting a day before adjuvant challenge measured on day 3; assay type: functional; outline: as §2

SMILES	inhibition in vivo at 100 mg/kg (Mus musculus)	inhibition in vivo at 100 mg/kg (Rattus norvegicus [1])	inhibition in vivo at 100 mg/kg (Rattus norvegicus [2])	inhibition in vivo at 100 mg/kg (Rattus norvegicus [3])	inhibition in vivo at 100 mg/kg (Rattus norvegicus [4])	inhibition in vivo at 100 mg/kg (Rattus norvegicus [5])	inhibition in vivo at 100 mg/kg (Rattus norvegicus [6])	UI (Rattus norvegicus [7])	Activity (Rattus norvegicus [8])	Activity (Rattus norvegicus [9])	Activity (Rattus norvegicus [10])	Activity (Rattus norvegicus [11])	Activity (Rattus norvegicus [12])	Activity (Rattus norvegicus [13])	Activity (Rattus norvegicus [14])	inhibition in vivo at 100 mg/kg (Rattus norvegicus [15])	inhibition in vivo at 100 mg/kg (Rattus norvegicus [16])	inhibition in vivo at 100 mg/kg (Rattus norvegicus [17])	inhibition in vivo at 100 mg/kg (Rattus norvegicus [18])
COc1cc2c(cc1OC)C(CC(=O)NC1CCCC1)CC2 (stereo not drawn)	37%	46.7%	40.7%	45.3%	43.5%	40.6%	52%	–	–	–	–	–	–	–	–	–	–	–	–
COc1cc2c(cc1OC)C(CC(N)=O)CC2 (stereo not drawn)	24.6%	26.7%	27.8%	31.2%	30.4%	18.8%	31%	–	–	–	–	–	–	–	–	–	–	–	–
CCCCCNC(=O)CC1CCc2cc(OC)c(OC)cc21 (stereo not drawn)	71.7%	46.7%	35.2%	40.6%	37.7%	34.4%	34%	–	–	–	–	–	–	–	–	–	–	–	–
COc1cc2c(cc1OC)C(CC(=O)O)CC2 (stereo not drawn)	44%	26.7%	20.4%	23.9%	27.5%	18.8%	24%	–	–	–	–	–	–	–	–	–	–	–	–
CCN(CC)C(=O)CC1CCc2cc(OC)c(OC)cc21 (stereo not drawn)	27.4%	16.7%	31.5%	37.5%	37.7%	31.2%	40%	–	–	–	–	–	–	–	–	–	–	–	–
COc1cc2c(cc1OC)C(CC(=O)NC(C)C)CC2 (stereo not drawn)	29.3%	30%	37%	39.1%	30.4%	31.2%	37%	0	0.59 °C	0.55 °C	0.43 °C	0.19 °C	-1.51 °C	-0.39 °C	-0.41 °C	–	–	–	–
COc1cc2c(cc1OC)C(CC(=O)N1CCCC1)CC2 (stereo not drawn)	19.2%	33.3%	22.2%	24.2%	26.1%	4.69%	20%	–	–	–	–	–	–	–	–	–	–	–	–
COc1cc2c(cc1OC)C(CC(=O)NC1CC1)CC2 (stereo not drawn)	32.7%	0%	11.1%	17.2%	18.8%	21.9%	14%	–	–	–	–	–	–	–	–	–	–	–	–
COc1cc2c(cc1OC)C(CC(=O)NCc1ccccc1)CC2 (stereo not drawn)	48%	43.3%	30.6%	18.8%	14.4%	18.8%	24%	–	–	–	–	–	–	–	–	–	–	–	–
COc1cc2c(cc1OC)C(CC(=O)N1CCNCC1)CC2 (stereo not drawn)	68.8%	65%	33.3%	40.6%	42%	62.5%	44%	0	0.16 °C	0.19 °C	0.11 °C	-0.18 °C	-1.23 °C	-0.85 °C	-0.45 °C	3.11 g	2.35%	28.8%	35.3%
COc1cc2c(cc1OC)C(CC(=O)N(C)C)CC2 (stereo not drawn)	22.6%	23.3%	33.3%	35.9%	34.8%	25%	36%	–	–	–	–	–	–	–	–	–	–	–	–
COc1cc2c(cc1OC)C(CC(=O)NCCO)CC2 (stereo not drawn)	29.8%	13.3%	13%	9.37%	12.3%	0%	0%	–	0.66 °C	0.65 °C	0.57 °C	0.34 °C	-1.93 °C	0.17 °C	-0.65 °C	–	–	–	–
COc1cc2c(cc1OC)C(CC(=O)NC(C)(C)C)CC2 (stereo not drawn)	41.8%	40%	31.5%	32.8%	33.3%	31.2%	32%	–	–	–	–	–	–	–	–	–	–	–	–
COc1cc2c(cc1OC)C(CC(=O)N1CCCCC1)CC2 (stereo not drawn)	44.7%	40%	31.5%	32%	31.9%	18.8%	22%	–	–	–	–	–	–	–	–	–	–	–	–
COc1cc2c(cc1OC)C(CC(=O)N1CCOCC1)CC2 (stereo not drawn)	23.6%	23.3%	14.8%	13.3%	19.6%	15.6%	14%	–	–	–	–	–	–	–	–	–	–	–	–
CNC(=O)CC1CCc2cc(OC)c(OC)cc21 (stereo not drawn)	21.2%	33.3%	24.1%	29.7%	29%	15.6%	30%	–	–	–	–	–	–	–	–	–	–	–	–
CCCCNC(=O)CC1CCc2cc(OC)c(OC)cc21 (stereo not drawn)	39.4%	36.7%	24.1%	25%	27.5%	31.2%	24%	–	–	–	–	–	–	–	–	–	–	–	–
CC(=O)Oc1ccccc1C(=O)O [ASPIRIN]	61.5%	–	–	–	–	–	–	–	0.23 °C	0.17 °C	0.11 °C	0.05 °C	-1.45 °C	-0.51 °C	-0.43 °C	–	–	–	–
CCNC(=O)CC1CCc2cc(OC)c(OC)cc21 (stereo not drawn)	23.6%	33.3%	20.4%	26.6%	26.1%	15.6%	26%	–	–	–	–	–	–	–	–	–	–	–	–
CCCNC(=O)CC1CCc2cc(OC)c(OC)cc21 (stereo not drawn)	26.9%	26.7%	22.2%	26.6%	29%	18.8%	28%	–	–	–	–	–	–	–	–	–	–	–	–
